Measurements pooled from the literature.
Lines come from different studies, so protocols differ.
Target: Histamine H1 receptor (HRH1, Homo sapiens, UniProt P35367)

C[C@H](C(=O)N[C@H]1COc2ccccc2[C@@H]1S(C)(=O)=O)c1ccc(F)cc1 — inhibition (cell-free assay; 10 µM): -5%
COc1ccc(C(=O)NCc2cc(C(C)C)no2)cc1OC1CCN(C)CC1 — inhibition (ligand displacement; radioligand; 10 µM): 37%
CN1CCC(C(c2ccccc2)c2ccccc2)CC1 — kon (binding): 3.33e+06 M⁻¹ s⁻¹
CC(C)N1CCC[C@H]1CNC(=O)c1cn(C2CCCC2)c(=O)c2c1c1ccccc1n2C — inhibition (ligand displacement; radioligand; 10 µM): 22%
c1ccc(C(NCCNC(c2ccccc2)c2ccccc2)c2ccccc2)cc1 — inhibition (cell-free assay; 10 µM): 81%
CC(Cc1ccccc1)NCCn1cnc2c1c(=O)n(C)c(=O)n2C (stereo not shown) — inhibition (ligand displacement; radioligand; 10 µM): 12%
CCN(CC)CCCC[C@H](NC(=O)[C@H](CC(C)C)NC(=O)[C@H](C)NC(=O)[C@H](Cc1ccccc1)NC(=O)c1ccc(C(C)(C)C)cc1)C(=O)N[C@@H](CO)C(=O)OC — inhibition (ligand displacement; radioligand; 10 µM): -6%
COCc1c(-c2cc3cc(C)cc(OC)c3s2)c2c(N)ncnn2c1CN1CCNC(=O)C1 — inhibition (ligand displacement; radioligand; 10 µM): 26%
Cc1c(N2CCNCC2)nc2ccc(Br)cc2c1C(=O)NC[C@H](CCC(=O)O)c1ccccc1Cl — inhibition (ligand displacement; 10 µM): 17.5%
Clc1ccc2c(C3CCN(CCc4c[nH]c5ccccc45)CC3)c[nH]c2c1 — inhibition (ligand displacement; radioligand; 10 µM): 100%
COc1ccc(S(=O)(=O)N2CCCCC2)cc1C — inhibition (ligand displacement; radioligand; 10 µM): < 30%
N#CC1(c2ccccn2)CCN(Cc2cc(C(=O)O)c(=O)n3ccccc23)CC1 — inhibition (cell-free assay; 10 µM): 28.4%
Nc1ncc(-c2nc(N3CCOCC3)nc(N3CCOCC3)n2)c(C(F)F)n1 — remaining signal (cell-free assay; radioligand; 10 µM): 99.1%
